Results from ChEMBL document CHEMBL3526140, “Prediction of human intestinal absorption of the prodrug temocapril by in situ single-pass perfusion using rat intestine with modified hydrolase activity” (Drug Metab Dispos, 2011).

Columns and labels:
[1] = test system: Jejunum; test: Intracellular drug level in Wistar rat jejunum pre-perfused with 400 uM CES inhibitor BNPP at 100 uM at pH 6.4 by in-situ single-pass perfusion method; type: ADME, tissue-based; conditions: in vivo, pH 6.4, 100 µM
Summary of the method: (§1)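 Same in situ jejunal single-pass perfusion, with carboxylesterase blocked by pre-perfusing the lumen with 400 µM BNPP for 40 min. Then 100 µM drug in luminal phosphate buffer (pH 5.4 or 6.4) at 0.2 ml/min. Vascular Krebs–Henseleit (pH 7.4) at 2.5 ml/min. Luminal, vascular and tissue levels measured by HPLC. Rates are luminal disappearance and appearance in lumen or mesenteric vein. Mean ± S.D., n = 3.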

[2] = test system: Jejunum; test: Apparent absorption clearance in Wistar rat jejunum at 100 uM at pH 5.4 by in-situ single-pass perfusion method; type: ADME, tissue-based; conditions: in vivo, pH 5.4, 100 µM
Summary of the method: (§2)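 Rats fasted 18–24 h, anesthetized with intraperitoneal pentobarbital. Isolated cannulated jejunal segment kept at 37°C in Krebs–Henseleit buffer with 3% BSA and 10 mM glucose. Vascular perfusion with Krebs–Henseleit (pH 7.4) at 2.5 ml/min. Lumen perfused at 0.2 ml/min with phosphate buffer (pH 5.4, 6.4 or 7.4) containing 100 µM drug plus FD-4. Luminal and vascular samples assayed by HPLC (UV 258 nm). Parameters normalized to 10 cm intestine. Mean ± S.D., n = 3–6.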

[3] = test system: Jejunum; test: Drug uptake in Wistar rat jejunum mesenteric vein assessed as rate of drug appearance at 100 uM by in-situ single-pass perfusion method; type: ADME, tissue-based; conditions: in vivo; summary of the method: as §2
[4] = test system: Jejunum; test: Intracellular drug level in Wistar rat jejunum assessed as temocaprilat level pre-perfused with 400 uM CES inhibitor BNPP at 100 uM at pH 5.4 by in-situ single-pass perfusion method; type: ADME, tissue-based; conditions: in vivo, pH 5.4, 100 µM; summary of the method: as §1
[5] = test system: Jejunum; test: Apparent hydrolytic clearance in Wistar rat jejunum at 100 uM at pH 7.4 by in-situ single-pass perfusion method; type: ADME, tissue-based; conditions: in vivo; summary of the method: as §2
[6] = test system: Jejunum; test: Drug uptake in Wistar rat jejunum pre-perfused with 400 uM CES inhibitor BNPP assessed as rate of temocaprilat disappearance at 100 uM at pH 6.4 by in-situ single-pass perfusion method; type: ADME, tissue-based; conditions: in vivo, pH 6.4, 100 µM; summary of the method: as §1
[7] = test system: Jejunum; test: Drug uptake in Wistar rat jejunum pre-perfused with 400 uM CES inhibitor BNPP assessed as rate of drug appearance at 100 uM at pH 5.4 by in-situ single-pass perfusion method; type: ADME, tissue-based; conditions: in vivo, pH 5.4, 100 µM; summary of the method: as §1
[8] = test system: Jejunum; test: Drug degradation in Wistar rat jejunum lumen assessed as rate of drug disappearance at 100 uM by in-situ single-pass perfusion method; type: ADME, tissue-based; summary of the method: as §2
[9] = test system: Jejunum; test: Drug uptake in Wistar rat jejunum pre-perfused with 400 uM CES inhibitor BNPP assessed as rate of temocaprilat disappearance at 100 uM at pH 5.4 by in-situ single-pass perfusion method; type: ADME, tissue-based; conditions: in vivo, pH 5.4, 100 µM; summary of the method: as §1
[10] = test system: Jejunum; test: Apparent hydrolytic clearance in Wistar rat jejunum at 100 uM at pH 5.4 by in-situ single-pass perfusion method; type: ADME, tissue-based; conditions: in vivo, pH 5.4, 100 µM; summary of the method: as §2
[11] = Permeability in Wistar rat jejunum at 100 uM at pH 6.4 by in-situ single-pass perfusion method; type: ADME, tissue-based; conditions: other: in-situ single-pass perfusion of the jejunum, read-out: Peff (converted)
Summary of the method: (§3)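 Rats fasted 18–24 h and anesthetized with intraperitoneal pentobarbital. Jejunal loop perfused at 0.2 ml/min with phosphate buffer (pH 5.4, 6.4 or 7.4) containing 100 μM drug and FD-4 (0.1 mg/ml). Vascular perfusate was Krebs–Henseleit bicarbonate buffer (pH 7.4) at 2.5 ml/min, segment kept at 37°C. Drug and metabolite measured by HPLC (UV 258 nm). Peff normalized to 10 cm intestine; mean ± S.D., n = 3–6.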

[12] = test system: Jejunum; test: Apparent hydrolytic clearance in Wistar rat jejunum pre-perfused with 400 uM CES inhibitor BNPP at 100 uM at pH 5.4 by in-situ single-pass perfusion method; type: ADME, tissue-based; conditions: in vivo, pH 5.4, 100 µM; summary of the method: as §1
[13] = Drug hydrolysis in perfused Wistar rat jejunal S9 fraction at 500 uM assessed per mg protein; type: ADME, Jejunum; conditions: s9, 500 µM
Summary of the method: (§4)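 Jejunal mucosal homogenate or S9 (HEPES pH 7.4/KCl) taken from intact jejunum, or after 40 min perfusion with or without 400 µM BNPP. Protein at 400 µg/ml incubated at 37°C with 500 µM drug. Added BNPP (100 or 1000 µM) pre-incubated 5 min. Temocaprilat formed measured by HPLC and given as nmol/min/mg protein and % of control. Mean ± S.D., n = 4.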

[14] = Ratio of Vmax to Km for drug hydrolysis in Wistar rat duodenal S9 fraction assessed per mg protein; type: ADME, Duodenum
Summary of the method: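 Duodenal or jejunal mucosal S9 (9000 g supernatant) in 50 mM HEPES pH 7.4, pre-incubated 5 min at 37°C. Substrate added at 10–500 µM final in 1% DMSO and incubated 20 min; stopped with acetonitrile. Temocaprilat formation measured by HPLC. Km and Vmax from nonlinear Michaelis–Menten fit; intrinsic clearance as Vmax/Km; mean ± S.D.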

[15] = Permeability in Wistar rat jejunum at 100 uM at pH 5.4 by in-situ single-pass perfusion method; type: ADME, tissue-based; conditions: other: in-situ single-pass perfusion of the jejunum, read-out: Peff (converted); summary of the method: as §3
[16] = Drug hydrolysis in intact Wistar rat jejunal S9 fraction at 500 uM assessed per mg protein; type: ADME, Jejunum; conditions: s9, 500 µM; summary of the method: as §4
[17] = test system: Jejunum; test: Intracellular drug level in Wistar rat jejunum pre-perfused with 400 uM CES inhibitor BNPP at 100 uM at pH 5.4 by in-situ single-pass perfusion method; type: ADME, tissue-based; conditions: in vivo, pH 5.4, 100 µM; summary of the method: as §1
[18] = Permeability in Wistar rat jejunum at 100 uM at pH 7.4 by in-situ single-pass perfusion method; type: ADME, tissue-based; conditions: other: in-situ single-pass perfusion of the jejunum, read-out: Peff (converted); summary of the method: as §3
[19] = Drug hydrolysis in intact Wistar rat jejunal S9 fraction at 500 uM assessed per mg protein in presence of 100 uM CES inhibitor BNPP; type: ADME, Jejunum; conditions: s9, 500 µM; summary of the method: as §4
[20] = test system: Jejunum; test: Drug hydrolysis in perfused Wistar rat jejunum mucosal homogenate at 500 uM assessed per mg protein; type: ADME, tissue-based; conditions: tissue homogenate; summary of the method: as §4
[21] = test system: Jejunum; test: Drug uptake in Wistar rat jejunum pre-perfused with 400 uM CES inhibitor BNPP assessed as rate of temocaprilat appearance at 100 uM at pH 5.4 by in-situ single-pass perfusion method; type: ADME, tissue-based; conditions: in vivo, pH 5.4, 100 µM; summary of the method: as §1
[22] = test system: Jejunum; test: Intracellular drug level in Wistar rat jejunum treated with Temocaprilat at 100 uM at pH 5.4 by in-situ single-pass perfusion method; type: ADME, tissue-based; conditions: in vivo, pH 5.4, 100 µM
[23] = Drug hydrolysis in perfused Wistar rat jejunal S9 fraction at 500 uM assessed per mg protein in presence of 400 uM CES inhibitor BNPP; type: ADME, Jejunum; conditions: s9, 500 µM; summary of the method: as §4
[24] = test system: Jejunum; test: Drug hydrolysis in intact Wistar rat jejunum mucosal homogenate at 500 uM assessed per mg protein in presence of 1000 uM CES inhibitor BNPP; type: ADME, tissue-based; conditions: tissue homogenate; summary of the method: as §4
[25] = test system: Jejunum; test: Apparent hydrolytic clearance in Wistar rat jejunum at 100 uM at pH 6.4 by in-situ single-pass perfusion method; type: ADME, tissue-based; conditions: in vivo, pH 6.4, 100 µM; summary of the method: as §2
[26] = Ratio of Vmax to Km for drug jejunal in Wistar rat jejunal S9 fraction assessed per mg protein
[27] = test system: Jejunum; test: Intracellular drug level in Wistar rat jejunum assessed as temocaprilat level pre-perfused with 400 uM CES inhibitor BNPP at 100 uM at pH 6.4 by in-situ single-pass perfusion method; type: ADME, tissue-based; conditions: in vivo, pH 6.4, 100 µM; summary of the method: as §1

Drug uptake [1]: 15.4 nmol/g
CL(app) [2]: 3.59 µL/min
Drug uptake [3]: 0.147 nmol/min
Drug uptake [4]: 17 nmol/g
CL [5]: 43.2 µL/min
CL [6]: 1.17 nmol/min
CL [7]: 0.862 nmol/min
Drug degradation [8]: 3.89 nmol/min
CL [9]: 1.01 nmol/min
CL [10]: 34.4 µL/min
Papp at 100 µM [11]: 57.2 ×10⁻⁶ cm/s
CL [12]: 24.9 µL/min
Drug degradation [13]: 4.28 nmol/min
Vmax/Km [14]: 109 µL/min
Papp at 100 µM [15]: 76 ×10⁻⁶ cm/s
Drug degradation [16]: 4.46 nmol/min
Drug uptake [17]: 20.6 nmol/g
Papp at 100 µM [18]: 54.2 ×10⁻⁶ cm/s
Drug degradation [19]: 1.13 nmol/min
Drug degradation [20]: 3.96 nmol/min
CL [21]: 1.01 nmol/min
Drug uptake [22]: 34.2 nmol/g
Drug degradation [23]: 0.625 nmol/min
Drug degradation [24]: 1.97 nmol/min
CL [25]: 35.4 µL/min
Vmax/Km [26]: 108 µL/min
Drug uptake [27]: 14.6 nmol/g
Structure (SMILES): CCOC(=O)[C@H](CCc1ccccc1)N[C@H]1CS[C@H](c2cccs2)CN(CC(=O)O)C1=O [TEMOCAPRIL]
